# Measurements taken from ChEMBL document CHEMBL3259666, “Discovery of a neuroprotective chemical, (S)-N-(3-(3,6-dibromo-9H-carbazol-9-yl)-2-fluoropropyl)-6-methoxypyridin-2-amine [(-)-P7C3-S243], with improved druglike properties” (J Med Chem, 2014).
# Active and inactive are the calls of the source. The calls are words filed in the database; no cut-off is given here.
# How the values were obtained:
# Mus musculus [1] = assay: Neuroprotective activity in wild type C57BL/J6 mouse assessed as survival of newborn hippocampal neurons at 0.1 to 10 uM, icv administered for 7 days by BrdU staining-based microscopy relative to vehicle-treated control; assay type: functional, organism-based
# Method in brief: (§1)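 Adult (12-week) wild-type C57BL/J6 mice. Compound infused ICV into the left lateral ventricle by osmotic minipump at 0.5 μL/h for 7 days, with BrdU 50 mg/kg/day IP for 6 days. Perfused 24 h after the last BrdU dose. BrdU antigen unmasked (formamide/SSC at 65 °C, then 2 M HCl); anti-BrdU staining. BrdU+ cells in the contralateral dentate gyrus SGZ counted in every fifth 40 μm section and normalised to dentate gyrus volume.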
# NCI-H2122 = assay: Cytotoxicity against human NCI-H2122 cells; assay type: cell-based
# Cytochrome P450 1A2 = molecular target: T1, Cytochrome P450 1A2 (Homo sapiens, UniProt P05177); assay: Inhibition of CYP1A2 (unknown origin); assay type: ADME
# T1 sequence (P05177 whole entry): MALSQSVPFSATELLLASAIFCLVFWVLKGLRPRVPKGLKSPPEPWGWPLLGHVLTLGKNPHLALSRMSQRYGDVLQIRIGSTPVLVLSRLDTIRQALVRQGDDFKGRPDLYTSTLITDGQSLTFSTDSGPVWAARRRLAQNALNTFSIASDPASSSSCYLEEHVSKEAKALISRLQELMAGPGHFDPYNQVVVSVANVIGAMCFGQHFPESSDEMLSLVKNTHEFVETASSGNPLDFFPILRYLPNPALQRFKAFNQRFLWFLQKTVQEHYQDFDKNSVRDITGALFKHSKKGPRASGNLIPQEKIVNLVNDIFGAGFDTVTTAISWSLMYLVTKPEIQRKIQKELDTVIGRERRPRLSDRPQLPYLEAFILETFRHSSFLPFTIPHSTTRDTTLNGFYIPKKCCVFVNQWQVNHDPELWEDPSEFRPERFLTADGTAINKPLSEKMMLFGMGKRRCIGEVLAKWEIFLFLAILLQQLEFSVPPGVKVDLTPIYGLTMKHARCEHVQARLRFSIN
# Cytochrome P450 2C8 = molecular target: T2, Cytochrome P450 2C8 (Homo sapiens, UniProt P10632); assay: Inhibition of CYP2C8 (unknown origin); assay type: ADME
# T2 sequence (P10632 whole entry): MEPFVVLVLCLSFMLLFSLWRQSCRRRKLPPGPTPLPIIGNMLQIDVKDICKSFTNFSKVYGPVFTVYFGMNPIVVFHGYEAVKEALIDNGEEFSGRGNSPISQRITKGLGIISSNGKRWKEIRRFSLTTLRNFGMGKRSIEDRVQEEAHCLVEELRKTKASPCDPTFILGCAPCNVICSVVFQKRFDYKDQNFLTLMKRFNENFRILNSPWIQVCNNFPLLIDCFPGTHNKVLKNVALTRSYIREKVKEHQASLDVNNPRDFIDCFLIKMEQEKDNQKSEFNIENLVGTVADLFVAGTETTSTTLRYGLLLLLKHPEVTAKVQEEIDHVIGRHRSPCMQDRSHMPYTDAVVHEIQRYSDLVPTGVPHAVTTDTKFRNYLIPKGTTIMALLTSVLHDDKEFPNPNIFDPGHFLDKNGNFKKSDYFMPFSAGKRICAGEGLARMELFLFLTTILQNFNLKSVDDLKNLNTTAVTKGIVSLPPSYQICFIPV
# Translocator protein = Translocator protein (Homo sapiens, UniProt P30536); assay: Inhibition of TSPO (unknown origin)
# Mus musculus [2] = assay: Neuroprotective activity in wild type C57BL/J6 mouse assessed as survival of newborn hippocampal neurons at 10 uM, icv administered for 7 days by BrdU staining-based microscopy relative to vehicle-treated control; assay type: functional, organism-based; method in brief: as §1
# NCI-H2009 = assay: Cytotoxicity against human NCI-H2009 cells; assay type: cell-based
# Cytochrome P450 2C9 = Cytochrome P450 2C9 (Homo sapiens, UniProt P11712); assay: Inhibition of CYP2C9 (unknown origin); assay type: ADME
# Cytochrome P450 2C19 = Cytochrome P450 2C19 (Homo sapiens, UniProt P33261); assay: Inhibition of CYP2C19 (unknown origin); assay type: ADME
# [3] = Cytotoxicity against human HCC44 cells; assay type: cell-based
# Cytochrome P450 2D6 = Cytochrome P450 2D6 (Homo sapiens, UniProt P10635); assay: Inhibition of CYP2D6 (unknown origin); assay type: ADME
# Mus musculus [4] = assay: Neuroprotective activity in substantia nigra of C57Bl/6 mouse neurogenesis model assessed as protection from MPTP-induced cell death in mature neurons at 5 mg/kg/day, ip bid administered for 21 days by immunohistochemical analysis relative to vehicle-treated control; assay type: functional, organism-based
# Method in brief: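 MPTP model in adult male C57Bl/6 mice, individually housed 1 week. MPTP free base 30 mg/kg/day IP for 5 days. From day 6 (24 h after the last MPTP dose), compound or vehicle given IP twice daily for 21 days. Mice were then perfused with 4% paraformaldehyde. SNc sectioned at 30 μm intervals and every fourth section stained for TH (DAB, hematoxylin counterstain). TH+ cells counted blinded; mean ± SEM, compared with vehicle + MPTP.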
# Cytochrome P450 2B6 = molecular target: T3, Cytochrome P450 2B6 (Homo sapiens, UniProt P20813); assay: Inhibition of CYP2B6 (unknown origin); assay type: ADME
# T3 sequence (P20813 whole entry): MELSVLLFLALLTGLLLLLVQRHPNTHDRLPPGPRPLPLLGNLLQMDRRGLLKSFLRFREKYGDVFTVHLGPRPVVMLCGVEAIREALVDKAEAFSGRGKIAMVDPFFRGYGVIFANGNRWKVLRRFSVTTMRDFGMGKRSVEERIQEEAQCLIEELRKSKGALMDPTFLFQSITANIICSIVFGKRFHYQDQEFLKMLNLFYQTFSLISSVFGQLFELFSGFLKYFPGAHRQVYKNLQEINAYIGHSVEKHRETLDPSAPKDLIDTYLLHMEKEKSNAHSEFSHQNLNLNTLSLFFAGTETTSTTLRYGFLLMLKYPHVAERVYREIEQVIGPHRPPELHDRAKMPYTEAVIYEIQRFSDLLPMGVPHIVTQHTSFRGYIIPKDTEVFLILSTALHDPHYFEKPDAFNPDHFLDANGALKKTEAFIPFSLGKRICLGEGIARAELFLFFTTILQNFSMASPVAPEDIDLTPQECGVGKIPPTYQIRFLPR
# [5] = Protein binding in plasma (unknown origin) by ultracentrifugation method; assay type: ADME, cell-free; details: read-out: PPB
# Cytochrome P450 3A4 = Cytochrome P450 3A4 (Homo sapiens, UniProt P08684); assay: Inhibition of CYP3A4 (unknown origin); assay type: ADME
# hERG (KCNH2) = hERG (KCNH2) (Homo sapiens, UniProt Q12809); assay: Inhibition of human ERG channel at 50 uM by patch clamp technique
# Sequence of hERG (KCNH2) (Q12809 whole entry): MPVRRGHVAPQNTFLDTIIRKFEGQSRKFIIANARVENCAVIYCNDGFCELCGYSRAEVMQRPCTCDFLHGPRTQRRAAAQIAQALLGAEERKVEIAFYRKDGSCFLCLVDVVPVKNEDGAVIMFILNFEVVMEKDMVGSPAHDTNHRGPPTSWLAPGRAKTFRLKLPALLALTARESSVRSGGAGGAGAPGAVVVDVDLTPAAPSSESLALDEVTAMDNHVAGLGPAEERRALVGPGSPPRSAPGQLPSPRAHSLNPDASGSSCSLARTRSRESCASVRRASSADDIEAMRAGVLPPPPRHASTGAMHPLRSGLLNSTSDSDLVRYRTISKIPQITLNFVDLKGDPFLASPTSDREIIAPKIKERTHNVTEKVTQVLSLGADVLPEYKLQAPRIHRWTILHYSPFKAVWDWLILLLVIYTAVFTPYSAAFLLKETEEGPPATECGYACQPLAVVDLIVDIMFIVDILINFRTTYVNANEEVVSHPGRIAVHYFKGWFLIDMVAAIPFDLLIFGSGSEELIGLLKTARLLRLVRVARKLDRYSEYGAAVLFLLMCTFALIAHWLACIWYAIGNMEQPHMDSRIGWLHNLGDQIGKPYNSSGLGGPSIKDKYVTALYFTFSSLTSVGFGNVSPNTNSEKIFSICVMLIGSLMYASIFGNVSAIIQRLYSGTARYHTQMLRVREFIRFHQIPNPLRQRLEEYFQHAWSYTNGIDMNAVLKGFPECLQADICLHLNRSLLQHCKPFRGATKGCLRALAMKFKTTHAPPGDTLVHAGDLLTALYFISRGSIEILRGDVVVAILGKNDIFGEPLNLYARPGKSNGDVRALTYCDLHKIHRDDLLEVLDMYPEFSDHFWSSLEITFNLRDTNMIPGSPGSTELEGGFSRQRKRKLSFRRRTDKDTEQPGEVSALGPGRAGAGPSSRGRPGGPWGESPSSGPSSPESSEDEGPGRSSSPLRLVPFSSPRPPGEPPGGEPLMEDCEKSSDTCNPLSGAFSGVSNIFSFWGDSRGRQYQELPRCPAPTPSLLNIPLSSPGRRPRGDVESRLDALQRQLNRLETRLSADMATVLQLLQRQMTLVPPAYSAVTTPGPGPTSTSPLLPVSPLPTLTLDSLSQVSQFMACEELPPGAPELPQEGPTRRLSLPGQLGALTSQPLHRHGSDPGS
# Sequence of Cytochrome P450 2D6 (P10635 whole entry): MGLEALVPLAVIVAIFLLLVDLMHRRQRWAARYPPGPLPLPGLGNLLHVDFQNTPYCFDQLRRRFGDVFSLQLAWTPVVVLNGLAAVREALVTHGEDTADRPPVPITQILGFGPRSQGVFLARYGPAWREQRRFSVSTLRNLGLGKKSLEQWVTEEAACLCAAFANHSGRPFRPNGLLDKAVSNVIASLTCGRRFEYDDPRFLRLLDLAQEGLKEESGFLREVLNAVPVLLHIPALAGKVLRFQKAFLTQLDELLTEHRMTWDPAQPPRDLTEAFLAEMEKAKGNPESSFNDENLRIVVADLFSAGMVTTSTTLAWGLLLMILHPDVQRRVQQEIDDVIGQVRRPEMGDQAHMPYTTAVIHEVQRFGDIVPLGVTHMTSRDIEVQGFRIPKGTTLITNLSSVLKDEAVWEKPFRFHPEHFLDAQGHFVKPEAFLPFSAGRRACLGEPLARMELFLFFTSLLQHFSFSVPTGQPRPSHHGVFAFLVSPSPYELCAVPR
# Sequence of Translocator protein (P30536 whole entry): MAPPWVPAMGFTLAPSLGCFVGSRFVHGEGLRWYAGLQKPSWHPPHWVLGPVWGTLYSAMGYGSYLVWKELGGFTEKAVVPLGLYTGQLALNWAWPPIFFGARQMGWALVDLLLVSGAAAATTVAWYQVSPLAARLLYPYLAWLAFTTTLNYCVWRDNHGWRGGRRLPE
# Sequence of Cytochrome P450 2C9 (P11712 whole entry): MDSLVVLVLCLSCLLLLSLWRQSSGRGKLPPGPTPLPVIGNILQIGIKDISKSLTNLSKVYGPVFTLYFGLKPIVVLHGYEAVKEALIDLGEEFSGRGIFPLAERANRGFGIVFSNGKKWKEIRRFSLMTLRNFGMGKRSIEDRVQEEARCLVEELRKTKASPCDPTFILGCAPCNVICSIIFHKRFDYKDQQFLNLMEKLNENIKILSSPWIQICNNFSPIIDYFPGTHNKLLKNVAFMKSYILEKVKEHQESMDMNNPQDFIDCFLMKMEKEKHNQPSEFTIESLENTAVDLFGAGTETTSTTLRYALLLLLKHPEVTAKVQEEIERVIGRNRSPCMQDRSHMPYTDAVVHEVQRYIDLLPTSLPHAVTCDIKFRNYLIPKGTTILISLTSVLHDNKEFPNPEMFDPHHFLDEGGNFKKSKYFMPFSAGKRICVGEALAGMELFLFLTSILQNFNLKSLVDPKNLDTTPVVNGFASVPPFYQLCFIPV
# Sequence of Cytochrome P450 2C19 (P33261 whole entry): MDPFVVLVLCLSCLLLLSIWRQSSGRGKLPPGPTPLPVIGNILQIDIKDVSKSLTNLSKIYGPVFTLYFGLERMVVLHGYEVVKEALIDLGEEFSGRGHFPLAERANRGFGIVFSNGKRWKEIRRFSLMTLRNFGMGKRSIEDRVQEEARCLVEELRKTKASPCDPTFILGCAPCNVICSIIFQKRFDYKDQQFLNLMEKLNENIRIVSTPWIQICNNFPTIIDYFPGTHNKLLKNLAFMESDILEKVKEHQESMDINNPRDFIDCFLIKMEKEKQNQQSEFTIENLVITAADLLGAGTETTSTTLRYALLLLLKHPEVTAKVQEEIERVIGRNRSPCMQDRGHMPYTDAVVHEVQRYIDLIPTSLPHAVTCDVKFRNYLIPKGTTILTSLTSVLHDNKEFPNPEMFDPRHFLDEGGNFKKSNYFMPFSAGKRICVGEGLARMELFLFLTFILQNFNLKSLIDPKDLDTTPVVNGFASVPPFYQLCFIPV
# Sequence of Cytochrome P450 3A4 (P08684 whole entry): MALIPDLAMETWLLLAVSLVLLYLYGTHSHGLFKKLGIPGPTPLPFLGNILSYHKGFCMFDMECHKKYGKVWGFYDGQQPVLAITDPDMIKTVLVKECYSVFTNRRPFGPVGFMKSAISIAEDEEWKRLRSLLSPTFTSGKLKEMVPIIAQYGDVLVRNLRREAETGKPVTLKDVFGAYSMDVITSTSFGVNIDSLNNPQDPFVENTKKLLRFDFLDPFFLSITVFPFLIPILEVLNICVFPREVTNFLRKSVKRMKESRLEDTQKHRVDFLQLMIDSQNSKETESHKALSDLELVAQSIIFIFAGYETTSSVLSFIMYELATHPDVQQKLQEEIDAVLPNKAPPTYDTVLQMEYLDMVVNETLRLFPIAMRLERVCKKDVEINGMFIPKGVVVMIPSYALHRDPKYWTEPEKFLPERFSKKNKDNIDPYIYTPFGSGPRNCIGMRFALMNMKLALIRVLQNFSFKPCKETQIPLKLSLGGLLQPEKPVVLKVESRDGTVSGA
smiles,measurement,setting,value
COc1cccc(NC[C@H](F)Cn2c3ccc(Br)cc3c3cc(Br)ccc32)n1,Activity,Mus musculus [1],Active
same,IC50,NCI-H2122,> 10 µM
same,IC50,Cytochrome P450 1A2,20 µM
same,inhibition (INH),Cytochrome P450 2C8,Active
same,IC50,Translocator protein,0.35 µM
same,Activity,Mus musculus [2],Active
same,IC50,NCI-H2009,> 10 µM
same,inhibition (INH),Cytochrome P450 2C9,Active
same,IC50,Cytochrome P450 2C19,1.9 µM
same,IC50,[3],> 10 µM
same,inhibition (INH),Cytochrome P450 2D6,Active
same,Activity,Mus musculus [4],Active
same,inhibition (INH),Cytochrome P450 2B6,Active
same,fraction unbound,[5],< 0.01
same,inhibition (INH),Cytochrome P450 3A4,Active
same,inhibition at 50 µM,hERG (KCNH2),< 15%
